In brackets after ≈: the same amount, converted by molar mass.
Legend:
[1] = Inhibition of bacteria OXA-48 assessed as apparent inhibition constant using nitrocefin as substrate
Bacteria [2] = test: Inhibition of bacteria OXA-48 assessed as second order rate constant K2/K using nitrocefin as substrate
Bacteria [3] = test: Inhibition of bacteria OXA-48 assessed as half life using nitrocefin as substrate
[4] = Binding affinity to bacteria OXA-48 assessed as dissociation constant
Pseudomonas aeruginosa [5] = test: Antibacterial activity against Pseudomonas aeruginosa 795 by broth microdilution method; format: functional
Pseudomonas aeruginosa [6] = test: Synergistic antibacterial activity against Pseudomonas aeruginosa 715 assessed as cefepime MIC at 8 ug/ml by broth microdilution method; format: functional; conditions: dose 8 µg/ml
Klebsiella pneumoniae [7] = test: Synergistic antibacterial activity against Klebsiella pneumoniae jefferson 1773 producing OXA-181 assessed as meropenem MIC at 8 ug/ml by broth microdilution method; format: functional; conditions: dose 8 µg/ml
Acinetobacter baumannii [8] = test: Antibacterial activity against Acinetobacter baumannii NCTC 13301 producing OXA-23/51 infected in sc dosed Swiss albino mouse administered 1 hr post infection and measured upto 7 days; format: functional; conditions: NCTC 13301, 168 h, time <= 7 day; for ED50: read-out: PD50
Method in brief: (§1)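 Peritonitis model: male and female Swiss albino mice infected intraperitoneally with 3.5×10^5 to 3×10^6 CFU/mouse in 5% hog gastric mucin (lethal to untreated mice within 24 h). […] Survival followed 7 days; PD50/PD90 by probit analysis.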

Acinetobacter baumannii [9] = test: Synergistic antibacterial activity against Acinetobacter baumannii NCTC 13301 producing OXA-23/51 infected in sc dosed Swiss albino mouse assessed as cefepime MIC at 8 ug/ml administered 1 hr post infection and measured upto 7 days; format: functional; conditions: NCTC 13301, 168 h, dose 8 µg/ml, time <= 7 day
Acinetobacter baumannii [10] = test: Synergistic antibacterial activity against Acinetobacter baumannii NCTC 13301 producing OXA-23/51 infected in sc dosed Swiss albino mouse assessed as meropenem MIC at 8 ug/ml administered 1 hr post infection and measured upto 7 days; format: functional; conditions: NCTC 13301, 168 h, dose 8 µg/ml, time <= 7 day
Acinetobacter baumannii [11] = test: Synergistic antibacterial activity against Acinetobacter baumannii NCTC 13301 producing OXA-23/51 infected in sc dosed Swiss albino mouse assessed as colistin MIC at 8 ug/ml administered 1 hr post infection and measured upto 7 days; format: functional; conditions: NCTC 13301, 168 h, dose 8 µg/ml, time <= 7 day
Acinetobacter baumannii [12] = test: Synergistic antibacterial activity against Acinetobacter baumannii NCTC 13303 producing OXA-26/51 infected in sc dosed Swiss albino mouse assessed as cefepime MIC at 8 ug/ml administered 1 hr post infection and measured upto 7 days; format: functional; conditions: NCTC 13303, 168 h, dose 8 µg/ml, time <= 7 day
Acinetobacter baumannii [13] = test: Synergistic antibacterial activity against Acinetobacter baumannii NCTC 13303 producing OXA-26/51 infected in sc dosed Swiss albino mouse assessed as meropenem MIC at 8 ug/ml administered […] post infection and measured upto 7 days; format: functional; conditions: NCTC 13303, 168 h, dose 8 µg/ml, time <= 7 day
Acinetobacter baumannii [14] = test: Synergistic antibacterial activity against Acinetobacter baumannii NCTC 13303 producing OXA-26/51 infected in sc dosed Swiss albino mouse assessed as tigecycline MIC at 8 ug/ml administered […] post infection and measured upto 7 days; format: functional; conditions: NCTC 13303, 168 h, dose 8 µg/ml, time <= 7 day
Acinetobacter baumannii [15] = test: Synergistic antibacterial activity against Acinetobacter baumannii NCTC 13303 producing OXA-26/51 infected in sc dosed Swiss albino mouse assessed as colistin MIC at 8 ug/ml administered […] post infection and measured upto 7 days; format: functional; conditions: NCTC 13303, 168 h, dose 8 µg/ml, time <= 7 day
Acinetobacter baumannii [16] = test: Synergistic antibacterial activity against Acinetobacter baumannii SL46 producing OXA-23/51 infected in sc dosed Swiss albino mouse assessed as cefepime MIC at 8 ug/ml administered 1 hr post infection and measured upto 7 days; format: functional; conditions: SL46, 168 h, dose 8 µg/ml, time <= 7 day
Acinetobacter baumannii [17] = test: Synergistic antibacterial activity against Acinetobacter baumannii SL46 producing OXA-23/51 infected in sc dosed Swiss albino mouse assessed as meropenem MIC at 8 ug/ml administered 2 hrs post infection and measured upto 7 days; format: functional; conditions: SL46, 168 h, dose 8 µg/ml, time <= 7 day
Bacteria [18] = system: Bacteria
Acinetobacter baumannii [19] = test: Antibacterial activity against Acinetobacter baumannii SL46 producing OXA-23/51 infected in sc dosed Swiss albino mouse administered 1 hr post infection and measured upto 7 days; conditions: SL46, 168 h
Acinetobacter baumannii [20] = test: Antibacterial activity against Acinetobacter baumannii NCTC 13303 producing OXA-26/51 infected in sc dosed Swiss albino mouse administered 1 hr post infection and measured upto 7 days; conditions: NCTC 13303, 168 h
[21] = Inhibition of bacteria KPC-2 assessed as apparent inhibition constant using nitrocefin as substrate
[22] = Binding affinity to bacteria KPC-2 assessed as dissociation constant
Acinetobacter baumannii [23] = test: Antibacterial activity against ADC deleted Acinetobacter baumannii transfected with pWH1266 OXA-23 by broth microdilution method; format: functional
Pseudomonas aeruginosa [24] = test: Antibacterial activity against Pseudomonas aeruginosa 776 by broth microdilution method; format: functional
Pseudomonas aeruginosa [25] = test: Synergistic antibacterial activity against Pseudomonas aeruginosa 776 assessed as cefepime MIC at 8 ug/ml by broth microdilution method; format: functional; conditions: dose 8 µg/ml
Bacteria [26] = test: Inhibition of bacteria KPC-2 assessed as Koff rate using nitrocefin as substrate incubated for 30 mins
Bacteria [27] = test: Inhibition of bacteria PDC-3 assessed as Koff rate using nitrocefin as substrate incubated for 30 mins
Klebsiella pneumoniae [28] = test: Antibacterial activity against Klebsiella pneumoniae 440/1360 producing KPC-2 by broth microdilution method; format: functional
Klebsiella pneumoniae [29] = test: Antibacterial activity against Klebsiella pneumoniae 11978 producing OXA-48 by broth microdilution method; format: functional
Klebsiella pneumoniae [30] = test: Antibacterial activity against Klebsiella pneumoniae CAV 1636 producing OXA-181 by broth microdilution method; format: functional
Klebsiella pneumoniae [31] = test: Antibacterial activity against Klebsiella pneumoniae CAV 1543 producing OXA-48 by broth microdilution method; format: functional
Klebsiella pneumoniae [32] = test: Antibacterial activity against Klebsiella pneumoniae NY BS producing OXA-232 by broth microdilution method; format: functional
Klebsiella pneumoniae [33] = test: Antibacterial activity against Klebsiella pneumoniae jefferson 1773 producing OXA-181 by broth microdilution method; format: functional
Klebsiella pneumoniae [34] = test: Antibacterial activity against Klebsiella pneumoniae 935/1884 producing KPC-3 by broth microdilution method; format: functional
Klebsiella pneumoniae [35] = test: Antibacterial activity against Klebsiella pneumoniae 977/1916 producing KPC-3 by broth microdilution method; format: functional
Klebsiella pneumoniae [36] = test: Antibacterial activity against Klebsiella pneumoniae 1084/1957 producing KPC-3 by broth microdilution method; format: functional
Klebsiella pneumoniae [37] = test: Antibacterial activity against Klebsiella pneumoniae 1108/1989 producing KPC-3 by broth microdilution method; format: functional
Acinetobacter baumannii [38] = test: Antibacterial activity against Acinetobacter baumannii NCTC 13303 producing OXA-26/51 infected in sc dosed Swiss albino mouse administered 1 hr post infection and measured upto 7 days; format: functional; conditions: NCTC 13303, 168 h, time <= 7 day; method in brief: as §1
Acinetobacter baumannii [39] = test: Antibacterial activity against Acinetobacter baumannii SL46 producing OXA-23/51 infected in sc dosed Swiss albino mouse administered 1 hr post infection and measured upto 7 days; format: functional; conditions: SL46, 168 h, time <= 7 day; method in brief: as §1

Row | SMILES | K (Bacteria [2]) | T1/2 (Bacteria [3]) | MIC (Pseudomonas aeruginosa [5]) | MIC (Pseudomonas aeruginosa [6]) | MIC (Klebsiella pneumoniae [7]) | ED90 (Acinetobacter baumannii [8]) | ED50 (Acinetobacter baumannii [8]) | T1/2 (Bacteria [18]) | Ki [21] | Kd [22] | MIC (Pseudomonas aeruginosa [24]) | MIC (Pseudomonas aeruginosa [25]) | MIC (Klebsiella pneumoniae [29]) | MIC (Klebsiella pneumoniae [30]) | MIC (Klebsiella pneumoniae [33]) | also measured
1 | N#C[C@@H]1CC[C@@H]2CN1C(=O)N2OS(=O)(=O)[O-].[Na+] | 6.4 10^5/M/s | 0.217 h | > 16 µg/mL | > 16 µg/mL | 0.25 µg/mL | 23.7 mg/kg | 16.3 mg/kg | 0.383 h |  |  |  |  |  |  |  | Ki [1]: 0.29 µM; Kd [4]: 0.0014 µM; MIC (Acinetobacter baumannii [9]): > 256 µg/mL; MIC (Acinetobacter baumannii [10]): 1 µg/mL; MIC (Acinetobacter baumannii [11]): 1 µg/mL; MIC (Acinetobacter baumannii [12]): 64 µg/mL; MIC (Acinetobacter baumannii [13]): 256 µg/mL; MIC (Acinetobacter baumannii [14]): 1 µg/mL; MIC (Acinetobacter baumannii [15]): 0.5 µg/mL; MIC (Acinetobacter baumannii [16]): > 512 µg/mL; MIC (Acinetobacter baumannii [17]): 64 µg/mL; ED90 (Acinetobacter baumannii [19]): 66.2 mg/kg; ED50 (Acinetobacter baumannii [19]; read-out: PD50): 24.9 mg/kg; ED90 (Acinetobacter baumannii [20]): 49.4 mg/kg; ED50 (Acinetobacter baumannii [20]; read-out: PD50): 24 mg/kg
2 | O=C(NNC(=O)[C@@H]1CC[C@@H]2CN1C(=O)N2OS(=O)(=O)O)[C@@H]1CCNC1 |  |  |  | 0.25 µg/mL |  |  |  |  | 7.8 µM | 0.04 µM | 8 µg/mL (≈ 21.2 µM) | 0.25 µg/mL |  |  |  | MIC (Acinetobacter baumannii [23]): 16 µg/mL (≈ 42.4 µM)
3 | NC(=O)[C@@H]1CC[C@@H]2CN1C(=O)N2OS(=O)(=O)[O-].[Na+] [AVIBACTAM SODIUM] | 1.4 10^3/M/s | 16.7 h |  |  |  |  |  | 23.9 h |  |  |  |  | > 16 µg/mL | > 16 µg/mL | > 16 µg/mL | K (Bacteria [26]): 1.4 10^-4/s; K (Bacteria [27]): 8 10^-4/s; MIC (Klebsiella pneumoniae [28]): > 16 µg/mL; MIC (Klebsiella pneumoniae [31]): > 16 µg/mL; MIC (Klebsiella pneumoniae [32]): > 16 µg/mL
4 | O.O=C(NC1CCNCC1)[C@@H]1CC[C@@H]2CN1C(=O)N2OS(=O)(=O)O [RELEBACTAM] |  |  | > 16 µg/mL |  |  |  |  |  |  |  | > 16 µg/mL |  |  |  |  | 
5 | O=C(NNC(=O)[C@@H]1CC[C@@H]2CN1C(=O)N2OS(=O)(=O)O)[C@@H]1CCCNC1 [ZIDEBACTAM] |  |  |  |  | ≤ 0.12 µg/mL | 52.3 mg/kg | 23.2 mg/kg |  | 4.5 µM | 0.043 µM |  | 16 µg/mL | > 16 µg/mL | > 16 µg/mL | > 16 µg/mL | MIC (Klebsiella pneumoniae [34]): > 16 µg/mL; MIC (Klebsiella pneumoniae [35]): > 16 µg/mL; MIC (Klebsiella pneumoniae [36]): > 16 µg/mL; MIC (Klebsiella pneumoniae [37]): > 16 µg/mL; ED90 (Acinetobacter baumannii [38]): 23.2 mg/kg; ED50 (Acinetobacter baumannii [38]; read-out: PD50): < 23.2 mg/kg; ED90 (Acinetobacter baumannii [39]): 52.3 mg/kg; ED50 (Acinetobacter baumannii [39]; read-out: PD50): 23.2 mg/kg

From ChEMBL document CHEMBL5247575 (J Med Chem, 2018)
